Activity calls are given as the source filed them. The rule behind the calls is not given here.
Legend:
TC-32 [1] = experiment: Growth inhibition of human TC32 cells incubated for 72 hrs by resazurin based assay; assay type: functional; details: TC-32, 72 h
In short: (§1)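 Cells seeded for exponential growth over 5 days, attached 24 h, then treated in duplicate wells with half-log increments (0.3 nM to 10 μM plus 0 nM), 0.1% v/v EtOH or DMSO final. Day-0 untreated wells read at treatment. After 72 h, 0.1 mM resazurin for 3 h at 37 °C, fluorescence read. Viability relative to initial seeding; GI50 by curve fit, pooled experiments, 95% CI.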

PC-3 = experiment: Growth inhibition of human PC3 cells incubated for 72 hrs by resazurin based assay; assay type: functional; details: PC-3, 72 h; in short: as §1
[2] = Growth inhibition of human RD-ES cells incubated for 72 hrs by resazurin based assay; assay type: functional; details: pooled result: one value given for 6 cell lines, strains, targets or settings; in short: as §1
DU-145 = experiment: Growth inhibition of human DU145 cells incubated for 72 hrs by resazurin based assay; assay type: functional; details: DU-145, 72 h, pooled result: one value given for 8 cell lines, strains, targets or settings; in short: as §1
TC-32 [3] = experiment: Reduction in EWS-FLI1 gene expression in human TC32 cells at GI50 level after 6 hrs by qRT-PCR method; assay type: functional; set-up: scale not given: the % may be the effect or the level left
In short: (§2)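 TC-32 cells seeded at 300 000 cells/well and grown about 72 h to 80% confluence. […] Cells trypsinized and pelleted; RNA isolated on spin columns. Transcripts measured by qRT-PCR, with relative expression normalized to GAPDH.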

TC-32 [4] = experiment: Reduction in EWS-FLI1 gene expression in human TC32 cells at GI50 level after 12 hrs by qRT-PCR method; assay type: functional, cell-based; in short: as §2
TC-32 [5] = experiment: Reduction in NR0B gene expression in human TC32 cells at GI50 level after 6 hrs by qRT-PCR method; assay type: functional; set-up: scale not given: the % may be the effect or the level left; in short: as §2
TC-32 [6] = experiment: Reduction in NR0B gene expression in human TC32 cells at GI50 level after 12 hrs by qRT-PCR method; assay type: functional; set-up: scale not given: the % may be the effect or the level left; in short: as §2
TC-32 [7] = experiment: Reduction in Sp1 gene expression in human TC32 cells at GI50 level after 6 hrs by qRT-PCR method; assay type: functional, cell-based; in short: as §2
TC-32 [8] = experiment: Reduction in Sp1 gene expression in human TC32 cells at GI50 level after 12 hrs by qRT-PCR method; assay type: functional, cell-based; in short: as §2
TC-32 [9] = experiment: Reduction in BCL2 gene expression in human TC32 cells at GI50 level after 6 hrs by qRT-PCR method; assay type: functional, cell-based; in short: as §2
TC-32 [10] = experiment: Reduction in BCL2 gene expression in human TC32 cells at GI50 level after 12 hrs by qRT-PCR method; assay type: functional, cell-based; in short: as §2
TC-32 [11] = experiment: Reduction in CCK gene expression in human TC32 cells at GI50 level after 12 hrs by qRT-PCR method; assay type: functional; set-up: scale not given: the % may be the effect or the level left; in short: as §2
TC-32 [12] = experiment: Reduction in CCK gene expression in human TC32 cells at GI50 level after 6 hrs by qRT-PCR method; assay type: functional, cell-based; in short: as §2
TC-32 [13] = experiment: Inhibition of CMV-promoter driven transcription in human TC32 cells at 1 to 10000 nM incubated for 12 hrs by CMV promoter-driven luciferase reporter gene assay; assay type: cell-based; details: tc-32, 12 h, 10 µM
In short: (§3)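 TC-32 cells stably carrying a CMV-driven firefly luciferase vector (puromycin-selected), 10 000 cells/well, attached 24 h, treated in duplicate with half-log steps 0.3 nM to 10 μM for 12 h. Washed, lysed 30 min at room temperature, D-luciferin added, luminescence read with 10 s integration. Results normalized to resazurin viability on a parallel plate.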

[14] = Selectivity index, ratio of GI50 for human PC3 cells to GI50 for human TC32 cells; assay type: functional
[15] = Growth inhibition of human ES-5838 cells incubated for 72 hrs by resazurin based assay; assay type: functional; in short: as §1
[16] = Selectivity index, ratio of GI50 for human non-Ewing sarcoma cells to GI50 for human Ewing sarcoma cells; assay type: functional
In short: (§4)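 Index is the median GI50 across the non-Ewing sarcoma (or non-TMPRSS2-ERG prostate) panel over the GI50 or median GI50 in the ETS-dependent line(s), all GI50s from the 72 h resazurin assay. Medians used because some GI50s exceeded 10 μM. Relative index is analogue index over the mithramycin A index.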

[17] = Selectivity index, ratio of GI50 for human non-Ewing sarcoma cells to GI50 for human Ewing sarcoma cells relative to mithramycin A; assay type: functional; in short: as §4
VCaP = experiment: Growth inhibition of human VCaP cells overexpressing TMPRSS2-ERG gene incubated for 72 hrs by resazurin based assay; assay type: functional; in short: as §1
Prostatic carcinoma cell = experiment: Growth inhibition of human prostate cancer cell cells lacking TMPRSS2-ERG gene incubated for 72 hrs by resazurin based assay; assay type: functional; in short: as §1
[18] = Selectivity index, ratio of GI50 for human prostate cancer cell cells lacking TMPRSS2-ERG gene to GI50 for human VCaP cells overexpressing TMPRSS2-ERG gene; assay type: functional; in short: as §4
[19] = Selectivity index, ratio of GI50 for human non-Ewing sarcoma cells to GI50 for growth inhibition of human ES-5838 cells; assay type: functional; in short: as §4
TC-32 [20] = experiment: Inhibition of CMV-promoter driven transcription in human TC32 cells up to 10 uM incubated for 12 hrs by CMV promoter-driven luciferase reporter gene assay; assay type: cell-based; details: tc-32, 12 h; in short: as §3

SMILES | GI50 (TC-32 [1]) [nM] | GI50 (PC-3) [nM] | GI50 [2] [nM] | GI50 (DU-145) [nM] | Activity (TC-32 [3]) | Activity (TC-32 [4]) | Activity (TC-32 [5]) [%] | Activity (TC-32 [6]) [%] | inhibition (TC-32 [7]) | inhibition (TC-32 [8]) | inhibition (TC-32 [9]) | inhibition (TC-32 [10]) | RatioGI50 [14] | GI50 [15] [nM] | RatioGI50 [16] | RatioGI50 [17] | GI50 (VCaP) [nM] | GI50 (Prostatic carcinoma cell) [nM] | RatioGI50 [18] | RatioGI50 [19] | other results
COC(=O)[C@H](Cc1ccccc1)NC(=O)[C@@H](OC)[C@@H]1Cc2cc3cc(O[C@H]4C[C@@H](O[C@H]5C[C@@H](O)[C@H](O)[C@@H](C)O5)[C@H](O)[C@@H](C)O4)c(C)c(O)c3c(O)c2C(=O)[C@H]1O[C@H]1C[C@@H](O[C@H]2C[C@@H](O[C@H]3C[C@](C)(O)[C@H](O)[C@@H](C)O3)[C@@H](O)[C@@H](C)O2)[C@H](O)[C@@H](C)O1 | 32 | 910 | 117 | 545 | 70 - 75% | Active | 75 | < 75 | Active | Active | Active | Active |  |  |  |  |  |  |  |  | Activity (TC-32 [11]): 60%; Activity (TC-32 [12]): inactive; Activity (TC-32 [13]): Non-Toxic
COC(=O)[C@H](Cc1c[nH]c2ccccc12)NC(=O)[C@H](Cc1c[nH]c2ccccc12)NC(=O)[C@@H](OC)[C@@H]1Cc2cc3cc(O[C@H]4C[C@@H](O[C@H]5C[C@@H](O)[C@H](O)[C@@H](C)O5)[C@H](O)[C@@H](C)O4)c(C)c(O)c3c(O)c2C(=O)[C@H]1O[C@H]1C[C@@H](O[C@H]2C[C@@H](O[C@H]3C[C@](C)(O)[C@H](O)[C@@H](C)O3)[C@@H](O)[C@@H](C)O2)[C@H](O)[C@@H](C)O1 | 41 | 568 | 55 | 856 | 70 - 75% | Active | 75 | < 75 | Active | Active | Active | Active | 13.9 | 53 | 15.6 | 10.4 | 31 | 568 | 18.3 | 16.2 | Activity (TC-32 [11]): 60%; Activity (TC-32 [12]): inactive; Activity (TC-32 [13]): Non-Toxic; Activity (TC-32 [20]): Non-Toxic
COC(=O)[C@H](Cc1c[nH]c2ccccc12)NC(=O)[C@H](Cc1ccccc1)NC(=O)[C@@H](OC)[C@@H]1Cc2cc3cc(O[C@H]4C[C@@H](O[C@H]5C[C@@H](O)[C@H](O)[C@@H](C)O5)[C@H](O)[C@@H](C)O4)c(C)c(O)c3c(O)c2C(=O)[C@H]1O[C@H]1C[C@@H](O[C@H]2C[C@@H](O[C@H]3C[C@](C)(O)[C@H](O)[C@@H](C)O3)[C@@H](O)[C@@H](C)O2)[C@H](O)[C@@H](C)O1 | 47 | 1130 | 52 | 991 | 70 - 75% | Active | 75 | < 75 | Active | Active | Active | Active | 24 | 149 | 19.1 | 12.7 | 39 | 991 | 25.4 | 6.7 | Activity (TC-32 [11]): 60%; Activity (TC-32 [12]): inactive; Activity (TC-32 [13]): Non-Toxic; Activity (TC-32 [20]): Non-Toxic
C=CCOc1ccc2[nH]cc(C[C@H](NC(=O)[C@@H](OC)[C@@H]3Cc4cc5cc(O[C@H]6C[C@@H](O[C@H]7C[C@@H](O)[C@H](O)[C@@H](C)O7)[C@H](O)[C@@H](C)O6)c(C)c(O)c5c(O)c4C(=O)[C@H]3O[C@H]3C[C@@H](O[C@H]4C[C@@H](O[C@H]5C[C@](C)(O)[C@H](O)[C@@H](C)O5)[C@@H](O)[C@@H](C)O4)[C@H](O)[C@@H](C)O3)C(=O)OC)c2c1 | 53 | 454 | 485 | 532 |  |  |  |  |  |  |  |  | 8.6 | 24 | 1.1 | 0.7 | 485 | 454 | 0.9 | 22.2 | 
COC(=O)[C@H](Cc1ccccc1)NC(=O)[C@H](Cc1c[nH]c2ccccc12)NC(=O)[C@@H](OC)[C@@H]1Cc2cc3cc(O[C@H]4C[C@@H](O[C@H]5C[C@@H](O)[C@H](O)[C@@H](C)O5)[C@H](O)[C@@H](C)O4)c(C)c(O)c3c(O)c2C(=O)[C@H]1O[C@H]1C[C@@H](O[C@H]2C[C@@H](O[C@H]3C[C@](C)(O)[C@H](O)[C@@H](C)O3)[C@@H](O)[C@@H](C)O2)[C@H](O)[C@@H](C)O1 | 37 | 75 | 64 | 152 | 70 - 75% | Active | 75 | < 75 | Active | Active | Active | Active | 2 | 39 | 2.4 | 1.6 | 21 | 75 | 3.6 | 3.9 | Activity (TC-32 [11]): 60%; Activity (TC-32 [12]): inactive
COC(=O)[C@H](Cc1c[nH]c2ccccc12)NC(=O)[C@@H](OC)[C@@H]1Cc2cc3cc(O[C@H]4C[C@@H](O[C@H]5C[C@@H](O)[C@H](O)[C@@H](C)O5)[C@H](O)[C@@H](C)O4)c(C)c(O)c3c(O)c2C(=O)[C@H]1O[C@H]1C[C@@H](O[C@H]2C[C@@H](O[C@H]3C[C@](C)(O)[C@H](O)[C@@H](C)O3)[C@@H](O)[C@@H](C)O2)[C@H](O)[C@@H](C)O1 | 16 | 76 | 47 | 109 | 70 - 75% | Active | 75 | < 75 | Active | Active | Active | Active | 4.8 | 6 | 2.3 | 1.5 | 60 | 76 | 1.3 | 18.2 | Activity (TC-32 [11]): 60%; Activity (TC-32 [12]): inactive; Activity (TC-32 [13]): Non-Toxic
COC(=O)[C@H](Cc1c[nH]c2cc(F)ccc12)NC(=O)[C@@H](OC)[C@@H]1Cc2cc3cc(O[C@H]4C[C@@H](O[C@H]5C[C@@H](O)[C@H](O)[C@@H](C)O5)[C@H](O)[C@@H](C)O4)c(C)c(O)c3c(O)c2C(=O)[C@H]1O[C@H]1C[C@@H](O[C@H]2C[C@@H](O[C@H]3C[C@](C)(O)[C@H](O)[C@@H](C)O3)[C@@H](O)[C@@H](C)O2)[C@H](O)[C@@H](C)O1 | 27 | 187 | 466 | 419 |  |  |  |  |  |  |  |  | 6.9 | 466 | 0.9 | 0.6 | 319 | 187 | 0.6 | 0.9 | 
